The list is not random: actives were taken first. Their share in the collection is about 4.6%.
CHO parental Ca = signal in parental CHO cells, OX1R antagonist counter-screen. parental CHO-K1, ATP-induced calcium, Fluo-8 fluorescence. inhibition, % at 5.6 µM. 0.63% of 330,000 active;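 active = inhibition above that plate's mean sample inhibition plus 3 SD, cut at about 26% in these data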;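 also: 0% = ATP-challenged DMSO wells and 100% = DMSO wells without ATP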
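Assay system – parental CHO cells · Reagent – ATP stimulus · Detection – intracellular calcium via Fluo-8 no-wash fluorescent dye · Evaluation – percent inhibition of ATP-evoked calcium rise, normalized to controls · Controls – ATP wells versus no-ATP DMSO wells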
TAAR1 ag = agonists of human TAAR1. CHO RD-HGA16 TAAR1, Fluo-8 calcium fluorescence; vehicle wells 0%, saturating PEA agonist 100%. activation, % at 3 µM. 0.99% of 360,000 active. AID 624467;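 active = activation above the mean activation of all test compounds in the run plus 3 SD, cut at about 38% in these data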
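test system = CHO RD-HGA16 cells carrying human TAAR1 plus Gα16 | schedule = 17-24 h seeding, 75 min 37 °C dye, 30 min RT | compound dosing = 3 µM single concentration | control set = DMSO and PEA EC100 | replicates = n 1 | signal = Fluo-8 fluorescence, 5 s baseline then 140 s kinetic read | measure = percent activation vs PEA EC100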
OX1R antag-1 = antagonists of human orexin 1 receptor (OX1R); AID 485270; inhibition, % at 6.6 µM; 1.8% of 330,000 active; O43613; OX1R-expressing cells, FRET antagonist read-out; in the data active = inhibition mostly above about 38%, no sharp cut-off; inactive = mostly below about 40%;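 also: 0% = agonist challenge alone and 100% = reference antagonist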
Target sequence (O43613 whole entry, looked up): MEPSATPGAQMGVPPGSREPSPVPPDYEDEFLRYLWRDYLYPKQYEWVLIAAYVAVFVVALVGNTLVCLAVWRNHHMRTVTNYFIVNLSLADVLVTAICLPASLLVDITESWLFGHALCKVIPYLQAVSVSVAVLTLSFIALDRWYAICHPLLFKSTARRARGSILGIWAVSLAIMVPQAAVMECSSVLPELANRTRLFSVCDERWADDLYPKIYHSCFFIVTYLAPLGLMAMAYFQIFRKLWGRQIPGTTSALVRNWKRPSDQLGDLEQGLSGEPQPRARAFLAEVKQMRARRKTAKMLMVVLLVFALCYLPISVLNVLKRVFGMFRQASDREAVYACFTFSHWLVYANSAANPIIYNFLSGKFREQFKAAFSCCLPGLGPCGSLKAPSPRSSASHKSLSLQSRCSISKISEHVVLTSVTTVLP
TAAR1 antagonist = antagonists of human TAAR1; Q96RJ0; CHO RD-HGA16 TAAR1, Fluo-8 calcium fluorescence, antagonist; inhibition, % at 3 µM; 1.5% of 360,000 active;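 active = inhibition above a per-plate cutoff, the mean inhibition of test compounds on that plate plus 3 SD, cut at about 49% in these data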;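 also: 0% = DMSO plus EC80 beta-PEA response and 100% = DMSO alone without agonist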
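Test system: hTAAR1-expressing CHO RD-HGA16 cells, Gα16-coupled; Probe or stimulus: EC80 β-phenethylamine stimulus; Compound dosing: single nominal final test compound concentration of 3 µM; Timing: 140 s kinetic read after compound, 140 s after agonist; Signal: Fluo-8 calcium-sensitive fluorescence; Measure: % inhibition of agonist calcium response; Controls: DMSO and EC80 PEA controls.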
GPR7 antag = human neuropeptides B/W receptor 1 antagonism | P48145 | GPR7-expressing cells, fluorescence antagonist assay | inhibition, % at 4.4 µM | 1.1% of 290,000 active; in the data active = inhibition above about 16%, passing the limit was not always enough;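 also: cells stimulated with the agonist NPW; 0% = agonist with vehicle and 100% = vehicle without agonist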
OX1R antag-2 = antagonists of human orexin 1 receptor; O43613; CHO/OX1R cells, Fluo-8 calcium fluorescence, orexin A; inhibition, % at 5 µM; 0.43% of 330,000 active; AID 434989;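 active = inhibition above its plate's threshold, mean inhibition of all tested compounds on the plate plus 3 SD, cut at about 37% in these data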;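 also: 0% = orexin A challenge wells and 100% = SB-334867-A antagonist wells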
OX1R HTRF conf = OX1R (human) antagonism, HTRF confirmed; 49% of 1,800 active; shares compounds with OX1R antag-1; inhibition, % at 6.6 µM; AID 492964; OX1R-expressing cells, HTRF antagonist assay; in the data active = inhibition above about 55%;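 also: CHO cells expressing OX1R stimulated with orexin A at about EC80; 0% = agonist challenge alone and 100% = reference antagonist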
CHO-K1 HTRF = counter-screen: parental CHO-K1 HTRF response; shares compounds with OX1R antag-1; parental CHO-K1 cells, HTRF counterscreen; inhibition, % at 6.6 µM; 48% of 1,800 active; AID 493232; in the data active = inhibition above about 17%;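 also: 0% = agonist challenge with vehicle and 100% = vehicle alone without agonist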
An asterisk follows results filed as active; · = no result shown.

SMILES	CHO parental Ca	TAAR1 ag	OX1R antag-1	TAAR1 antagonist	GPR7 antag	OX1R antag-2	OX1R HTRF conf	CHO-K1 HTRF
O=C1NC(C(=O)O)=CC(c2ccc([N+](=O)[O-])cc2)N1 (configuration not stated)	-2	0	104*	-1	-9	4	48	78*
OCCCN=c1cc(-c2ccccc2)oc2ccc(Cl)cc12	-18	2	96*	-8	-5	-24	36	61*
Cn1ccc2c(N3CCCCC3)cc3c(c21)C1CCC3O1 (configuration not stated)	·	6	·	-10	·	·	·	·
COc1cccc(CNCc2ccc(OC)cc2OC)c1	-17	4	6	-25	-7	-20	·	·
O=C1C=CC(=O)N1c1ccc2c(c1)C(NC(=O)C(F)(F)F)c1ccccc1-2 (configuration not stated)	·	13	·	30	·	·	·	·
COC(=O)[C@]12C[C@H](CC(=O)NCCCN3CCCC3=O)C(=O)N(Cc3ccccc3)C1=C[C@H](C(C)C)O[C@@H]2C1CC1	·	1	·	0	·	·	·	·
COC(=O)c1c(=O)n(O)c2ccc(OC)cc2[n+]1[O-]	-11	·	88*	·	-6	-12	33	47*
Cc1ccccc1S(=O)(=O)NC(=O)C1(C)CCN1C(=O)c1ccccc1CCc1ccccc1 (configuration not stated)	·	-1	·	-5	·	·	·	·
CSc1nc2ccc(NC(=O)c3cc4ccccc4o3)cc2s1	-14	0	84*	0	-13	9	91*	13
O=C(Nc1ccc(F)cc1)C(c1ccccc1OC(F)(F)F)N1CCN(C(=O)c2ccco2)CC1 (configuration not stated)	·	0	·	-15	·	·	·	·
Fc1ccc(NC(=S)Nc2cccnc2)c(Cl)c1	-3	0	98*	-9	-4	-9	18	3
COc1ccc(C2CC(=O)C(C=NCCN3CCN(C(C)=O)CC3)=C(O)C2)cc1 (configuration not stated)	-6	12	8	-7	-8	3	·	·
O=C(Nc1ccc(N2CCOCC2)cc1)c1ccc([N+](=O)[O-])o1	5	-3	95*	-12	-13	-4	41	15
O=C(CSc1nc2ccccc2c2nc3ccccc3n12)NCc1ccco1	-17	10	81*	-3	-9	-4	62*	5
COC(=O)c1sc(NC(=O)c2ccc([N+](=O)[O-])o2)c(C#N)c1C	9	3	92*	-15	-12	19	64*	30*
COc1cc(/C=N/NC(N)=O)cc([N+](=O)[O-])c1O	-4	0	91*	-20	-7	3	55*	62*
CC(C)Oc1ccc(C(=O)Nc2cccc3cccnc23)cc1	-20	-2	79*	25	-9	19	7	-7
CC1Cc2ccccc2N1C(=S)NC(=O)c1ccco1 (configuration not stated)	-7	-1	11	-10	-12	-7	·	·
CC(=O)Oc1c(-c2ccc(Br)o2)oc2ccccc2c1=O	-1	0	83*	4	9	24	84*	3
COc1ccccc1Cc1c(C(C)(C)C)nc2c(C)cc(Br)cn12	·	1	·	-10	·	·	·	·
COc1cccc(-c2nc(CN3CCN(C(=O)c4ccco4)CC3)c(C)o2)c1OC	·	1	·	-14	·	·	·	·
O=C(NCCCN1CCCC1=O)c1ccc([N+](=O)[O-])s1	-15	2	119*	-33	·	-7	57*	71*
C#Cc1ccc2c(c1)COc1c3ccccc3nn1-2	-27	11	84*	4	·	-26	60*	14
Cc1cc(Br)c2c(c1)[C@](O)(c1cn(C)c3ccccc13)C(=O)N2C	·	5	·	-25	·	·	·	·
CC1CN(C(=S)NC(=O)c2ccccc2)CC(C)O1 (configuration not stated)	-2	9	7	-11	-9	3	·	·
Cc1cc(=O)n2c(nc3ccccc32)s1	·	4	·	-10	·	·	·	·
O=c1c2ccccc2nc2n1CCc1ccc(Br)cc1-2	·	0	·	-19	·	·	·	·
